# ChEMBL document CHEMBL2062399, “Design, synthesis, and structure-activity relationships of a series of 2-Ar-8-methyl-5-alkylaminoquinolines as novel CRF₁ receptor antagonists” (Bioorg Med Chem Lett, 2012)
# Tests used:
# [1] = biological target: T1, Corticotropin-releasing factor receptor 1 (Homo sapiens, UniProt P34998); assay: Displacement of [125I]-CRF from human CRF1 receptor expressed in HEK293 cells after 2 hrs; format: cell-based
# T1 sequence (P34998 whole entry): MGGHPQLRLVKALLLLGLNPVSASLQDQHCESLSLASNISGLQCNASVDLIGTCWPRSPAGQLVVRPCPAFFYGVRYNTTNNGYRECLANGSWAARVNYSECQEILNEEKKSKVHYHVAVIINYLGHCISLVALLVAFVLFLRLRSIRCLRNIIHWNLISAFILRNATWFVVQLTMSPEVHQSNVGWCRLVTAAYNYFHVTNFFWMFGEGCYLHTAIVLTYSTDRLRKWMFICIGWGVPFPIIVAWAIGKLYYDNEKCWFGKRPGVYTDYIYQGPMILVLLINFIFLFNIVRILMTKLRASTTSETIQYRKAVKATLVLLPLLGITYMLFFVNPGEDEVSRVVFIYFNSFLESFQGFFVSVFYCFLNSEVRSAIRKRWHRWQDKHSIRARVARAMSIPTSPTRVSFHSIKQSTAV
# In short: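 Scintillation proximity assay with HEK293 membranes expressing human CRF1 (5 µg/well), WGA-coated SPA beads and 0.1 nM [125I] human/rat CRF. Buffer pH 7.0 with 10 mM MgCl2, 2 mM EGTA, 1.5% BSA and protease inhibitors. Nonspecific binding with 0.4 µM unlabeled sauvagine. Incubated over 2 h at room temperature, then centrifuged and counted. Specific binding taken as % of total, IC50 from concentration-response curve.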
# [2] = biological target: T1, Corticotropin-releasing factor receptor 1; assay: Antagonist activity at human CRF1 receptor expressed in HEK293 cells assessed as inhibition of CRF-stimulated intracellular cAMP accumulation after 30 mins by enzyme immunoassay; format: functional, cell-based
# In short: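 HEK293 cells stably expressing human CRF1, seeded at 5×10^4 cells/well in DMEM with 0.1% FBS and 1 mM IBMX. After 30 min preincubation, compound added for 30 min at 37 °C, then 1 nM human/rat CRF for 30 min at 37 °C. Lysed cAMP measured by EIA, basal subtracted, expressed as % of total production. IC50 from concentration-response curve.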
# Rattus norvegicus = assay: Inhibition of CRF-induced fecal pellet output in rat at 10 mg/kg, po administered 1 hr before CRF challenge by measuring decrease in fecal weight after 4 hrs; format: functional; conditions: Feces
# In short: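 Rats dosed orally at 10 mg/kg 1 h before intravenous CRF (10 µg/kg). Fecal weight measured 4 h after CRF injection and compared with the vehicle + CRF group. 6–7 rats/group, mean ± S.E.M., unpaired t test.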
IC50 [1] [nM],IC50 [2] [nM],SMILES,inhibition in vivo at 10 mg/kg (Rattus norvegicus) [%]
> 1000,–,CCCN(CCC)c1ccc(C)c2nc(Oc3c(OC)cc(COC)cc3OC)c(C)cc12,–
276,97,CCCN(CCC)c1cccc2nc(-c3c(OC)cc(COC)cc3OC)c(C)cc12,–
88,70,CCCN(CCC)c1ccc(C)c2nc(-c3c(OC)cc(COC)cc3OC)c(C)cc12,64
115,375,CCCN(CCC)c1ccc(CC)c2nc(-c3c(OC)cc(COC)cc3OC)c(C)cc12,–
212,> 1000,COCc1cc(OC)c(-c2nc3c(C)ccc(N(C)C)c3cc2C)c(OC)c1,–
79,24,CCN(CC)c1ccc(C)c2nc(-c3c(OC)cc(COC)cc3OC)c(C)cc12,63
88,46,COCc1cc(OC)c(-c2nc3c(C)ccc(N(CC4CC4)CC4CC4)c3cc2C)c(OC)c1,53
89,174,COCCN(C)c1ccc(C)c2nc(-c3c(OC)cc(COC)cc3OC)c(C)cc12,–
109,23,CCN(CCOC)c1ccc(C)c2nc(-c3c(OC)cc(COC)cc3OC)c(C)cc12,–
286,–,COCc1cc(OC)c(-c2nc3c(C)ccc(N(CC4CCOCC4)CC4CC4)c3cc2C)c(OC)c1,–
246,–,COCc1cc(OC)c(-c2nc3c(C)ccc(N(CC4CC4)C4CCOCC4)c3cc2C)c(OC)c1,–
> 1000,–,CCC(CC)Nc1ccc(C)c2nc(-c3c(OC)cc(COC)cc3OC)c(C)cc12,–
> 1000,–,COCCNc1ccc(C)c2nc(-c3c(OC)cc(COC)cc3OC)c(C)cc12,–
184,381,CCN(CC)c1ccc(C)c2nc(-c3c(OC)cc(COC)cc3OC)ccc12,–
144,131,CCN(CC)c1ccc(C)c2nc(-c3c(OC)cc(COC)cc3OC)c(F)cc12,–
81,45,CCN(CC)c1ccc(C)c2nc(-c3c(OC)cc(COC)cc3OC)c(Cl)cc12,–
